In brackets after ≈: the same amount, converted by molar mass.
Columns and labels:
Assay type in all cases: functional
[1] = system: Pseudomonas aeruginosa; test: Inhibition of MexAB-OprM efflux pump expression in Pseudomonas aeruginosa TNP090 mutant harboring las and rhl gene at 1 ug/ml by Cat-2,3-diO reporter gene assay relative to untreated control; details: values are per cent of control
How it was run: (§1)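 Overnight TNP090 (mexB::xylE reporter) preculture diluted 10,000-fold into fresh medium with or without antibiotic, dosed as fractions of the TNP090 MIC. Shaken at 200 rpm, 37°C, for 9 h to A600 ~1.5 (early stationary phase). Extracts made by French press at 130 MPa, then centrifuged at 13,000 × g. Cat-2,3-diO activity expressed relative to drug-free culture.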

[2] = system: Pseudomonas aeruginosa; test: Inhibition of MexAB-OprM efflux pump expression in Pseudomonas aeruginosa TNP090 mutant harboring las and rhl gene at 0.5 ug/ml by Cat-2,3-diO reporter gene assay relative to untreated control; details: values are per cent of control; how it was run: as §1
[3] = system: Pseudomonas aeruginosa; test: Inhibition of MexAB-OprM efflux pump expression in Pseudomonas aeruginosa TNP090 mutant harboring las and rhl gene at 0.25 ug/ml by Cat-2,3-diO reporter gene assay relative to untreated control; details: values are per cent of control; how it was run: as §1
[4] = system: Pseudomonas aeruginosa; test: Inhibition of MexAB-OprM efflux pump expression in Pseudomonas aeruginosa TNP090 mutant harboring las and rhl gene at 0.125 ug/ml by Cat-2,3-diO reporter gene assay relative to untreated control; details: values are per cent of control; how it was run: as §1
[5] = system: Pseudomonas aeruginosa; test: Inhibition of MexAB-OprM efflux pump expression in las1 and rhl1 deficient Pseudomonas aeruginosa TNP093 at 1 ug/ml after 9 hrs by Cat-2,3-diO reporter gene assay; details: TNP093, 9 h, values are per cent of control
How it was run: (§2)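 Reporter strains lacking lasI, rhlI or both were diluted 10,000-fold from overnight culture into fresh medium with or without 1 μg/ml azithromycin. Cultures were shaken at 200 rpm, 37°C for 9 h (A600 ~1.5, early stationary phase). Cat-2,3-diO activity was assayed in cell extracts and […].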

[6] = system: Pseudomonas aeruginosa; test: Inhibition of MexAB-OprM efflux pump expression in rhl1 deficient Pseudomonas aeruginosa TNP092 at 1 ug/ml after 9 hrs by Cat-2,3-diO reporter gene assay; details: TNP092, 9 h, values are per cent of control; how it was run: as §2
[7] = system: Pseudomonas aeruginosa; test: Inhibition of MexAB-OprM efflux pump expression in las1 deficient Pseudomonas aeruginosa TNP091 at 1 ug/ml after 9 hrs by Cat-2,3-diO reporter gene assay; details: TNP091, 9 h, values are per cent of control; how it was run: as §2
[8] = system: Pseudomonas aeruginosa; test: Inhibition of MexAB-OprM efflux pump expression in Pseudomonas aeruginosa TNP090 mutant harboring las and rhl gene at 1 ug/ml after 11.5 hrs by Cat-2,3-diO reporter gene assay relative to untreated control; details: TNP090, 11.5 h
How it was run: (§3)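 Overnight TNP090 preculture diluted 100,000-fold (A600 3 × 10−5) in LB with or without 1 μg/ml azithromycin. Grown at 37°C with 200 rpm rotation and harvested at 5.5 h (AZM) or 4.5 h (drug-free), then at +2, +4 and +6 h. French-press extracts (130 MPa ×3), 13,000 × g supernatant assayed for Cat-2,3-diO. 1 unit = 1 nmol substrate/min/mg protein. Representative of repeated experiments.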

[9] = system: Pseudomonas aeruginosa; test: Inhibition of MexAB-OprM efflux pump expression in Pseudomonas aeruginosa TNP090 mutant harboring las and rhl gene at 1 ug/ml after 9.5 hrs by Cat-2,3-diO reporter gene assay relative to untreated control; details: TNP090, 9.5 h; how it was run: as §3
[10] = system: Pseudomonas aeruginosa; test: Inhibition of MexAB-OprM efflux pump expression in Pseudomonas aeruginosa TNP090 mutant harboring las and rhl gene at 1 ug/ml after 7.5 hrs by Cat-2,3-diO reporter gene assay relative to untreated control; details: TNP090, 7.5 h; how it was run: as §3
[11] = system: Pseudomonas aeruginosa; test: Inhibition of MexAB-OprM efflux pump expression in Pseudomonas aeruginosa TNP090 mutant harboring las and rhl gene at 1 ug/ml after 5.5 hrs by Cat-2,3-diO reporter gene assay relative to untreated control; details: TNP090, 5.5 h; how it was run: as §3
[12] = system: Pseudomonas aeruginosa; test: Inhibition of MexAB-OprM efflux pump expression in Pseudomonas aeruginosa TNP090 mutant harboring las and rhl gene at 1 ug/ml by Cat-2,3-diO reporter gene assay; how it was run: as §3
[13] = system: Pseudomonas aeruginosa; test: Inhibition of MexAB-OprM efflux pump expression in Pseudomonas aeruginosa at 1.0 ug/ml
How it was run: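 TNP090 (las+ rhl+, mexB::xylE reporter) overnight culture was diluted 100,000-fold (A600 3 × 10−5) into LB with or without 1 μg/ml azithromycin and shaken at 200 rpm, 37°C. Cells were harvested at ~4.5 h (drug-free) or 5.5 h (drug), then at plus 2, 4 and 6 h. Cat-2,3-diO activity was measured in French-press extracts (1 unit = 1 nmol substrate/min/mg protein). Results are representative of repeated experiments.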

[14] = system: Pseudomonas aeruginosa; test: Antibacterial activity against Pseudomonas aeruginosa TNP090 harboring chromosomal mexB::xylE fusion construct by agar dilution method
How it was run: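 Agar dilution MIC on Mueller-Hinton agar; inoculum 5 × 10^3 cells per spot.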

[15] = system: Pseudomonas aeruginosa; test: Antibacterial activity against Pseudomonas aeruginosa PAO4290 by agar dilution method
How it was run: (§4)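 Agar dilution on Mueller-Hinton agar with an inoculum of 150 CFU/5 μl per spot. Plates were run with or without 1.0 μg/ml azithromycin incorporated in the agar, and MIC was read for each strain.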

[16] = system: Pseudomonas aeruginosa; test: Antibacterial activity against Pseudomonas aeruginosa PAO4290 selected after 1.0 ug/ml of azithromycin by agar dilution method; how it was run: as §4
[17] = system: Pseudomonas aeruginosa; test: Antibacterial activity against Pseudomonas aeruginosa TNP030 by agar dilution method; how it was run: as §4
[18] = system: Pseudomonas aeruginosa; test: Antibacterial activity against Pseudomonas aeruginosa TNP030 selected after 1.0 ug/ml of azithromycin by agar dilution method; how it was run: as §4
[19] = system: Pseudomonas aeruginosa; test: Antibacterial activity against MeXAB-OprM deficient Pseudomonas aeruginosa TNP077 by agar dilution method; how it was run: as §4
[20] = system: Pseudomonas aeruginosa; test: Antibacterial activity against MeXAB-OprM deficient Pseudomonas aeruginosa TNP077 selected after 1.0 ug/ml of azithromycin by agar dilution method; how it was run: as §4
[21] = system: Pseudomonas aeruginosa; test: Inhibition of MexAB-OprM efflux pump expression in Pseudomonas aeruginosa TNP090 mutant harboring las and rhl gene at 0.03 ug/ml by Cat-2,3-diO reporter gene assay relative to untreated control; details: values are per cent of control; how it was run: as §1
[22] = system: Pseudomonas aeruginosa; test: Inhibition of MexAB-OprM efflux pump expression in Pseudomonas aeruginosa TNP090 mutant harboring las and rhl gene at 0.016 ug/ml by Cat-2,3-diO reporter gene assay relative to untreated control; details: values are per cent of control; how it was run: as §1
[23] = system: Pseudomonas aeruginosa; test: Inhibition of MexAB-OprM efflux pump expression in Pseudomonas aeruginosa TNP090 mutant harboring las and rhl gene at 0.06 ug/ml by Cat-2,3-diO reporter gene assay relative to untreated control; details: values are per cent of control; how it was run: as §1

## CC[C@H]1OC(=O)[C@H](C)[C@@H](O[C@H]2C[C@@](C)(OC)[C@@H](O)[C@H](C)O2)[C@H](C)[C@@H](O[C@@H]2O[C@H](C)C[C@H](N(C)C)[C@H]2O)[C@](C)(O)C[C@@H](C)CN(C)[C@H](C)[C@@H](O)[C@]1(C)O [AZITHROMYCIN]
[1]
  response, % of control at 1 µg/mL: 37%
[2]
  response, % of control at 0.5 µg/mL: 65%
[3]
  response, % of control at 0.25 µg/mL: 78%
[4]
  response, % of control at 0.125 µg/mL: 85%
[5]
  response, % of control at 1 µg/mL: 100%
[6]
  response, % of control at 1 µg/mL: 90%
[7]
  response, % of control at 1 µg/mL: 99%
[8]
  inhibition at 1 µg/mL: -63%
[9]
  inhibition at 1 µg/mL: -70.2%
[10]
  inhibition at 1 µg/mL: -73%
[11]
  inhibition at 1 µg/mL: -30.9%
[12]
  Activity: 44.3
[13]
  inhibition at 1 µg/mL: 70%
[14]
  MIC: 6.25 µg/mL (≈ 8.34 µM)

## C[C@H]1[C@H](NC(=O)/C(=N\OC(C)(C)C(=O)O)c2csc(N)n2)C(=O)N1S(=O)(=O)O [AZTREONAM]
[15]
  MIC: 3.12 µg/mL (≈ 7.17 µM)
[16]
  MIC: 1.56 µg/mL
[17]
  MIC: 12.5 µg/mL (≈ 28.7 µM)
[18]
  MIC: 12.5 µg/mL
[19]
  MIC: 0.1 µg/mL (≈ 0.23 µM)
[20]
  MIC: 0.1 µg/mL

## CC1(C)S[C@@H]2[C@H](NC(=O)C(C(=O)O)c3ccccc3)C(=O)N2[C@H]1C(=O)O (stereo partly specified) [CARBENICILLIN]
[15]
  MIC: 50 µg/mL (≈ 132 µM)
[16]
  MIC: 12.5 µg/mL
[17]
  MIC: 200 µg/mL (≈ 529 µM)
[18]
  MIC: 200 µg/mL
[19]
  MIC: 0.78 µg/mL (≈ 2.06 µM)
[20]
  MIC: 1.56 µg/mL

## CC(C)(O/N=C(\C(=O)N[C@@H]1C(=O)N2C(C(=O)[O-])=C(C[n+]3ccccc3)CS[C@H]12)c1csc(N)n1)C(=O)O [CEFTAZIDIME]
[15]
  MIC: 1.56 µg/mL (≈ 2.85 µM)
[16]
  MIC: 1.56 µg/mL
[17]
  MIC: 3.13 µg/mL (≈ 5.73 µM)
[18]
  MIC: 3.13 µg/mL
[19]
  MIC: 0.39 µg/mL (≈ 0.714 µM)
[20]
  MIC: 0.39 µg/mL

## O=C(N[C@H](CO)[C@H](O)c1ccc([N+](=O)[O-])cc1)C(Cl)Cl [CHLORAMPHENICOL]
[15]
  MIC: 25 µg/mL (≈ 77.4 µM)
[16]
  MIC: 6.25 µg/mL
[17]
  MIC: 200 µg/mL (≈ 619 µM)
[18]
  MIC: 200 µg/mL
[19]
  MIC: 0.39 µg/mL (≈ 1.21 µM)
[20]
  MIC: 0.39 µg/mL

## C[C@@H](O)[C@H]1C(=O)N2C(C(=O)O)=C(SCCNC=N)C[C@H]12 [IMIPENEM ANHYDROUS]
[15]
  MIC: 0.78 µg/mL (≈ 2.61 µM)
[16]
  MIC: 0.78 µg/mL
[17]
  MIC: 0.78 µg/mL (≈ 2.61 µM)
[18]
  MIC: 0.78 µg/mL
[19]
  MIC: 0.78 µg/mL (≈ 2.61 µM)
[20]
  MIC: 0.78 µg/mL

## CO[C@@H]1[C@@H](OC(N)=O)[C@@H](O)[C@H](Oc2ccc3c(O)c(NC(=O)c4ccc(O)c(CC=C(C)C)c4)c(=O)oc3c2C)OC1(C)C [NOVOBIOCIN]
[15]
  MIC: 800 µg/mL (≈ 1310 µM)
[16]
  MIC: 200 µg/mL
[17]
  MIC: > 1200 µg/mL
[18]
  MIC: > 1200 µg/mL
[19]
  MIC: 12.5 µg/mL (≈ 20.4 µM)
[20]
  MIC: 12.5 µg/mL

## CC1COc2c(N3CCN(C)CC3)c(F)cc3c(=O)c(C(=O)O)cn1c23 (stereo unspecified) [OFLOXACIN]
[15]
  MIC: 0.78 µg/mL (≈ 2.16 µM)
[16]
  MIC: 0.78 µg/mL
[17]
  MIC: > 1.56 µg/mL
[18]
  MIC: > 1.56 µg/mL
[19]
  MIC: 0.05 µg/mL (≈ 0.138 µM)
[20]
  MIC: 0.05 µg/mL

## CN(C)[C@@H]1C(O)=C(C(N)=O)C(=O)[C@@]2(O)C(O)=C3C(=O)c4c(O)cccc4[C@@](C)(O)[C@H]3C[C@@H]12 [TETRACYCLINE]
[21]
  response, % of control at 0.03 µg/mL: 94%
[22]
  response, % of control at 0.016 µg/mL: 103%
[4]
  response, % of control at 0.125 µg/mL: 51%
[23]
  response, % of control at 0.06 µg/mL: 69%
[15]
  MIC: 12.5 µg/mL (≈ 28.1 µM)
[16]
  MIC: 3.13 µg/mL
[17]
  MIC: 50 µg/mL (≈ 113 µM)
[18]
  MIC: 50 µg/mL
[19]
  MIC: 0.39 µg/mL (≈ 0.878 µM)
[20]
  MIC: 0.39 µg/mL

— ChEMBL document CHEMBL1275516, “Macrolide antibiotic-mediated downregulation of MexAB-OprM efflux pump expression in Pseudomonas aeruginosa” (2008)
